Where a SMILES comes first, the peptide text is derived from it. [ ]: non-standard residue; d: D form. Dap = NC[C@H](N)C(=O)O
Tests used:
Acinetobacter baumannii [1] = assay: Ratio of MIC for Acinetobacter baumannii 649 measured in presence of 25% human serum to MIC for Acinetobacter baumannii 649 in absence of 25% human serum; assay type: functional
Summary of the method: (§1)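 Blood strain 649 was tested by MH broth microdilution with and without 25% (v/v) human serum added to the medium. The test used a final inoculum of 5 × 10^5 cfu/mL and incubation at 37 °C. The ratio is the MIC in serum over the MIC in MH alone.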

Acinetobacter baumannii [2] = assay: Antibacterial activity against Acinetobacter baumannii 649 measured after 24 hrs in presence of 25% human serum by microtiter dilution method; assay type: functional; details: Acinetobacter baumannii, 649, 24 h; summary of the method: as §1
[3] = Therapeutic index, ratio of HC50 for human RBC to MIC for polymyxin B/colistin-resistant Acinetobacter baumannii M89963; assay type: toxicity; details: human red blood cells, read-out: TI
Summary of the method: (§2)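 T.I. = HC50/MIC. For HC50, peptide (quantified by amino acid analysis) was two-fold serially diluted over 12 concentrations up to 1000 μg/mL. It was incubated with 1% fresh human erythrocytes in PBS, pH 7.4, for 18 h at 37 °C. After 800g centrifugation, hemoglobin was read at 570 nm against water (100%) and no-peptide (0%) controls. HC50 came from a lysis-versus-concentration plot, average of 3 replicates.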

Acinetobacter baumannii [4] = assay: Antibacterial activity against Acinetobacter baumannii 649 measured after 24 hrs by microtiter dilution method; assay type: functional; details: Acinetobacter baumannii, 649, 24 h
Summary of the method: (§3)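 Broth microdilution in Mueller-Hinton (MH) medium. […] Plates were incubated 24 h at 37 °C. MIC was the lowest peptide concentration that inhibited growth, based on three sets of replicates.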

[5] = Therapeutic index, ratio of HC50 for human RBC to MIC for polymyxin B/colistin-resistant Acinetobacter baumannii M89955; assay type: toxicity; details: human red blood cells, read-out: TI; summary of the method: as §2
[6] = Therapeutic index, ratio of HC50 for human RBC to MIC for polymyxin B/colistin-resistant Acinetobacter baumannii M89953; assay type: toxicity; details: human red blood cells, read-out: TI; summary of the method: as §2
[7] = Therapeutic index, ratio of HC50 for human RBC to MIC for polymyxin B/colistin-resistant Acinetobacter baumannii M89951; assay type: toxicity; details: human red blood cells, read-out: TI; summary of the method: as §2
[8] = Therapeutic index, ratio of HC50 for human RBC to MIC for polymyxin B/colistin-resistant Acinetobacter baumannii M89952; assay type: toxicity; details: human red blood cells, read-out: TI; summary of the method: as §2
[9] = Therapeutic index, ratio of HC50 for human RBC to MIC for polymyxin B/colistin-resistant Acinetobacter baumannii M89949; assay type: toxicity; details: human red blood cells, read-out: TI; summary of the method: as §2
[10] = Hemolytic activity against human RBC measured after 18 hrs by spectrophotometric method; assay type: ADME, cell-based, Erythrocyte; details: human red blood cells (erythrocytes)
Summary of the method: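 Peptide (amount by amino acid analysis), two-fold serial dilutions at 12 concentrations up to 1000 μg/mL, with 1% human erythrocytes in PBS pH 7.4, 37 °C, 18 h. Unlysed cells removed by centrifugation (800g); hemoglobin read at 570 nm. Water-lysed cells = 100%, no-peptide cells = 0%. HC50 from plot of % lysis vs concentration (μM), average of 3 replicates.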

[11] = Therapeutic index, ratio of HC50 for human RBC to MIC for polymyxin B/colistin-resistant Acinetobacter baumannii M89941; assay type: toxicity; details: human red blood cells, read-out: TI; summary of the method: as §2
Acinetobacter baumannii [12] = assay: Antibacterial activity against Acinetobacter baumannii isolate 1001611 measured after 24 hrs by microtiter dilution method; assay type: functional; details: isolate 1001611, 24 h; summary of the method: as §3
Acinetobacter baumannii [13] = assay: Antibacterial activity against Acinetobacter baumannii isolate 1007660 measured after 24 hrs by microtiter dilution method; assay type: functional; details: isolate 1007660, 24 h; summary of the method: as §3
Acinetobacter baumannii [14] = assay: Antibacterial activity against Acinetobacter baumannii isolate 1021371 measured after 24 hrs by microtiter dilution method; assay type: functional; details: isolate 1021371, 24 h; summary of the method: as §3
Acinetobacter baumannii [15] = assay: Antibacterial activity against Acinetobacter baumannii isolate 952654 measured after 24 hrs by microtiter dilution method; assay type: functional; details: isolate 952654, 24 h; summary of the method: as §3
Acinetobacter baumannii [16] = assay: Antibacterial activity against Acinetobacter baumannii isolate 9383370 measured after 24 hrs by microtiter dilution method; assay type: functional; details: isolate 9383370, 24 h; summary of the method: as §3
Acinetobacter baumannii [17] = assay: Antibacterial activity against Acinetobacter baumannii isolate 961997 measured after 24 hrs by microtiter dilution method; assay type: functional; details: isolate 961997, 24 h; summary of the method: as §3
Acinetobacter baumannii [18] = assay: Antibacterial activity against Acinetobacter baumannii isolate 1002956 measured after 24 hrs by microtiter dilution method; assay type: functional; details: isolate 1002956, 24 h; summary of the method: as §3
Acinetobacter baumannii [19] = assay: Antibacterial activity against Acinetobacter baumannii isolate 977751 measured after 24 hrs by microtiter dilution method; assay type: functional; details: isolate 977751, 24 h; summary of the method: as §3
Acinetobacter baumannii [20] = assay: Antibacterial activity against Acinetobacter baumannii isolate 1035166 measured after 24 hrs by microtiter dilution method; assay type: functional; details: isolate 1035166, 24 h; summary of the method: as §3
Acinetobacter baumannii [21] = assay: Antibacterial activity against Acinetobacter baumannii isolate 1010282 measured after 24 hrs by microtiter dilution method; assay type: functional; details: isolate 1010282, 24 h; summary of the method: as §3
Acinetobacter baumannii [22] = assay: Antibacterial activity against Acinetobacter baumannii isolate 1010245 measured after 24 hrs by microtiter dilution method; assay type: functional; details: isolate 1010245, 24 h; summary of the method: as §3
Acinetobacter baumannii [23] = assay: Antibacterial activity against Acinetobacter baumannii isolate 1017395 measured after 24 hrs by microtiter dilution method; assay type: functional; details: isolate 1017395, 24 h; summary of the method: as §3
Acinetobacter baumannii [24] = assay: Antibacterial activity against Acinetobacter baumannii isolate 968886 measured after 24 hrs by microtiter dilution method; assay type: functional; details: isolate 968886, 24 h; summary of the method: as §3
Acinetobacter baumannii [25] = assay: Antibacterial activity against Acinetobacter baumannii isolate 964304 measured after 24 hrs by microtiter dilution method; assay type: functional; details: isolate 964304, 24 h; summary of the method: as §3
Acinetobacter baumannii [26] = assay: Antibacterial activity against Acinetobacter baumannii isolate 963659 measured after 24 hrs by microtiter dilution method; assay type: functional; details: isolate 963659, 24 h; summary of the method: as §3
Acinetobacter baumannii [27] = assay: Antibacterial activity against Acinetobacter baumannii isolate 963618 measured after 24 hrs by microtiter dilution method; assay type: functional; details: isolate 963618, 24 h; summary of the method: as §3
Acinetobacter baumannii [28] = assay: Antibacterial activity against Acinetobacter baumannii isolate 1018887 measured after 24 hrs by microtiter dilution method; assay type: functional; details: isolate 1018887, 24 h; summary of the method: as §3
Acinetobacter baumannii [29] = assay: Antibacterial activity against Acinetobacter baumannii isolate 1035794 measured after 24 hrs by microtiter dilution method; assay type: functional; details: isolate 1035794, 24 h; summary of the method: as §3
Acinetobacter baumannii [30] = assay: Antibacterial activity against Acinetobacter baumannii isolate 981650 measured after 24 hrs by microtiter dilution method; assay type: functional; details: isolate 981650, 24 h; summary of the method: as §3
Acinetobacter baumannii [31] = assay: Antibacterial activity against Acinetobacter baumannii isolate 965463 measured after 24 hrs by microtiter dilution method; assay type: functional; details: isolate 965463, 24 h; summary of the method: as §3
Acinetobacter baumannii [32] = assay: Antibacterial activity against polymyxin B/colistin-resistant Acinetobacter baumannii M89963 measured after 24 hrs by microtiter dilution method; assay type: functional; details: M89963, 24 h; summary of the method: as §3
Acinetobacter baumannii [33] = assay: Antibacterial activity against polymyxin B/colistin-resistant Acinetobacter baumannii M89955 measured after 24 hrs by microtiter dilution method; assay type: functional; details: M89955, 24 h; summary of the method: as §3
Acinetobacter baumannii [34] = assay: Antibacterial activity against polymyxin B/colistin-resistant Acinetobacter baumannii M89953 measured after 24 hrs by microtiter dilution method; assay type: functional; details: M89953, 24 h; summary of the method: as §3
Acinetobacter baumannii [35] = assay: Antibacterial activity against polymyxin B/colistin-resistant Acinetobacter baumannii M89952 measured after 24 hrs by microtiter dilution method; assay type: functional; details: M89952, 24 h; summary of the method: as §3
Acinetobacter baumannii [36] = assay: Antibacterial activity against polymyxin B/colistin-resistant Acinetobacter baumannii M89951 measured after 24 hrs by microtiter dilution method; assay type: functional; details: M89951, 24 h; summary of the method: as §3
Acinetobacter baumannii [37] = assay: Antibacterial activity against polymyxin B/colistin-resistant Acinetobacter baumannii M89949 measured after 24 hrs by microtiter dilution method; assay type: functional; details: M89949, 24 h; summary of the method: as §3
Acinetobacter baumannii [38] = assay: Antibacterial activity against polymyxin B/colistin-resistant Acinetobacter baumannii M89941 measured after 24 hrs by microtiter dilution method; assay type: functional; details: M89941, 24 h; summary of the method: as §3

CC(=O)N[C@H](CCCCN)C(=O)N[C@H](CC(C)C)C(=O)N[C@@H](CN)C(=O)N[C@H](CO)C(=O)N[C@H](CC(C)C)C(=O)N[C@H](CC(C)C)C(=O)N[C@@H](CN)C(=O)N[C@@H](C(=O)N[C@H](CC(C)C)C(=O)N[C@H](CO)C(=O)N[C@@H](CN)C(=O)N[C@H](C)C(=O)N[C@H](C)C(=O)N[C@H](C)C(=O)N[C@H](C)C(=O)N[C@H](C)C(=O)N[C@H](CC(C)C)C(=O)N[C@@H](CN)C(=O)N[C@@H](C(=O)N[C@H](CC(C)C)C(=O)N[C@H](CC(C)C)C(=O)N[C@@H](CN)C(=O)N[C@H](C)C(=O)N[C@H](CC(C)C)C(=O)N[C@H](CO)C(=O)N[C@@H](CN)C(N)=O)[C@H](C)O)[C@H](C)O (Ac-[dK][dL][Dap][dS][dL][dL][Dap][dT][dL][dS][Dap][dA][dA][dA][dA][dA][dL][Dap][dT][dL][dL][Dap][dA][dL][dS][Dap]-NH2)
0.8 µM: MIC (Acinetobacter baumannii [4]) | MIC (Acinetobacter baumannii [14]) | MIC (Acinetobacter baumannii [19]) | MIC (Acinetobacter baumannii [22]) | MIC (Acinetobacter baumannii [36]) | MIC (Acinetobacter baumannii [37])
2900 nM: HC50 at 18 h [10]
6.4 µM: MIC (Acinetobacter baumannii [15])
1.6 µM: MIC (Acinetobacter baumannii [12]) | MIC (Acinetobacter baumannii [16]) | MIC (Acinetobacter baumannii [18]) | MIC (Acinetobacter baumannii [21]) | MIC (Acinetobacter baumannii [24]) | MIC (Acinetobacter baumannii [27]) | MIC (Acinetobacter baumannii [29]) | MIC (Acinetobacter baumannii [30]) | MIC (Acinetobacter baumannii [32]) | MIC (Acinetobacter baumannii [33]) | MIC (Acinetobacter baumannii [34]) | MIC (Acinetobacter baumannii [35]) | MIC (Acinetobacter baumannii [38])
4 - 16: Ratio (Acinetobacter baumannii [1])
3.2 µM: MIC (Acinetobacter baumannii [13]) | MIC (Acinetobacter baumannii [17]) | MIC (Acinetobacter baumannii [20]) | MIC (Acinetobacter baumannii [23]) | MIC (Acinetobacter baumannii [25]) | MIC (Acinetobacter baumannii [26]) | MIC (Acinetobacter baumannii [28]) | MIC (Acinetobacter baumannii [31])
12.5 µM: MIC (Acinetobacter baumannii [2])
2.2: selectivity ratio [3] | selectivity ratio [5] | selectivity ratio [6] | selectivity ratio [7] | selectivity ratio [8] | selectivity ratio [9] | selectivity ratio [11]

Source: ChEMBL document CHEMBL4339192, “De Novo Designed Amphipathic α-Helical Antimicrobial Peptides Incorporating Dab and Dap Residues on the Polar Face To Treat the Gram-Negative Pathogen, Acinetobacter baumannii” (J Med Chem, 2019)
